ChEMBL document CHEMBL2086345, “Metabotropic glutamate receptor 5 negative allosteric modulators as novel tools for in vivo investigation” (ACS Med Chem Lett, 2012)
Values belong to the molecule of their own block, whether it stands above or below them. Calls of active or inactive are those of the source. The rule behind the calls is not given here.

Legend:
[1] = molecular target: T1, Metabotropic glutamate receptor 5 (Rattus norvegicus, UniProt P31424); assay: Displacement of [3H]MPEP from mGluR5 in Sprague-Dawley rat brain membrane after 60 mins by liquid scintillation counting; format: cell membranes
[2] = molecular target: T1, Metabotropic glutamate receptor 5; assay: Inverse agonist activity at rat mGluR5 expressed in HEK293A cells coexpressing Gqalpha assessed as inhibition of basal D-myo-inositol 1 production by ELISA
Mus musculus [3] = assay: Anxiolytic activity in Swiss Webster mouse assessed as increase in locomotor activity at 0.3 mg/kg, ip administered as single dose 15 mins prior to testing by open-field test; format: functional, organism-based; set-up: dose 0.3 mg/kg
Method in brief: (§1)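 Open-field test in mice. Drugs were suspended in 2% ethanol/10% Tween 80/water (MTEP in saline) and given ip 15 min before testing. Locomotor activity and time in the center region were recorded. n = 10–12 per dose, means ± SEM. Each dose was compared with its within-group vehicle cohort by one-way ANOVA with Bonferroni post hoc test.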

Mus musculus [4] = assay: Anxiolytic activity in ip dosed Swiss Webster mouse assessed as increase in number of compartment transitions administered as single dose 15 mins prior to testing by light-dark box test; format: functional, organism-based
Method in brief: (§2)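 Light–dark box test in mice. Drugs were given ip 15 min pretest in a 2% ethanol, 10% Tween 80 and water suspension (MTEP in saline). Read-outs were the proportion of time in the light compartment and the number of light–dark transitions. n = 10–12 per dose, means ± SEM. One-way ANOVA with Bonferroni test against the within-group vehicle cohort.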

Mus musculus [5] = assay: Anxiolytic activity in Swiss Webster mouse assessed as increase in time spent in light compartment at 0.3 mg/kg, ip administered as single dose 15 mins prior to testing by light-dark box test; format: functional, organism-based; set-up: dose 0.3 mg/kg; method in brief: as §2
Mus musculus [6] = assay: Anxiolytic activity in ip dosed Swiss Webster mouse assessed as increase in time spent in the centre region administered as single dose 15 mins prior to testing by open-field test; format: functional, organism-based; method in brief: as §1
[7] = molecular target: Metabotropic glutamate receptor 5 (Rattus norvegicus) (UniProt P31424); assay: Ratio of MPEP Ki to compound Ki for mGluR5 in Sprague-Dawley rat brain membrane; format: cell membranes
Mus musculus [8] = assay: Anxiolytic activity in ip dosed Swiss Webster mouse assessed as increase in locomotor activity administered as single dose 15 mins prior to testing by open-field test; format: functional, organism-based; method in brief: as §1
Mus musculus [9] = assay: Anxiolytic activity in Swiss Webster mouse assessed as increase in locomotor activity at 3 mg/kg, ip administered as single dose 15 mins prior to testing by open-field test; format: functional, organism-based; set-up: dose 3 mg/kg; method in brief: as §1
Mus musculus [10] = assay: Anxiolytic activity in Swiss Webster mouse assessed as increase in number of compartment transitions at 3 mg/kg, ip administered as single dose 15 mins prior to testing by light-dark box test; format: functional, organism-based; set-up: dose 3 mg/kg; method in brief: as §2
Mus musculus [11] = assay: Anxiolytic activity in Swiss Webster mouse assessed as increase in time spent in light compartment at 3 mg/kg, ip administered as single dose 15 mins prior to testing by light-dark box test; format: functional, organism-based; set-up: dose 3 mg/kg; method in brief: as §2
Mus musculus [12] = assay: Anxiolytic activity in Swiss Webster mouse assessed as increase in number of compartment transitions at 0.3 mg/kg, ip administered as single dose 15 mins prior to testing by light-dark box test; format: functional, organism-based; set-up: dose 0.3 mg/kg; method in brief: as §2
[13] = molecular target: Metabotropic glutamate receptor 5 (Rattus norvegicus) (UniProt P31424); assay: Inverse agonist activity at rat mGluR5 expressed in HEK293A cells coexpressing Gqalpha assessed as inhibition of quisqualic-induced D-myo-inositol 1 production by ELISA; format: functional, cell-based; details: HEK293-A
Method in brief: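 IP₃ production was gauged indirectly by IP-One ELISA for IP₁ accumulation. Dose–response curves were run without agonist and in the presence of 1 μM quisqualic acid.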

Mus musculus [14] = assay: Anxiolytic activity in Swiss Webster mouse assessed as increase in time spent in the centre region at 3 mg/kg, ip administered as single dose 15 mins prior to testing by open-field test; format: functional, organism-based; set-up: dose 3 mg/kg; method in brief: as §1
Mus musculus [15] = assay: Anxiolytic activity in ip dosed Swiss Webster mouse assessed as increase in time spent in light compartment administered as single dose 15 mins prior to testing by light-dark box test; format: functional, organism-based; method in brief: as §2
Mus musculus [16] = assay: Anxiolytic activity in Swiss Webster mouse assessed as increase in time spent in the centre region at 0.3 mg/kg, ip administered as single dose 15 mins prior to testing by open-field test; format: functional, organism-based; set-up: dose 0.3 mg/kg; method in brief: as §1
Mus musculus [17] = assay: Anxiolytic activity in Swiss Webster mouse assessed as increase in time spent in the centre region at 10 mg/kg, ip administered as single dose 15 mins prior to testing by open-field test; format: functional, organism-based; set-up: dose 10 mg/kg; method in brief: as §1
Mus musculus [18] = assay: Anxiolytic activity in Swiss Webster mouse assessed as increase in time spent in light compartment at 10 mg/kg, ip administered as single dose 15 mins prior to testing by light-dark box test; format: functional, organism-based; set-up: dose 10 mg/kg; method in brief: as §2
Mus musculus [19] = assay: Anxiolytic activity in Swiss Webster mouse assessed as increase in number of compartment transitions at 10 mg/kg, ip administered as single dose 15 mins prior to testing by light-dark box test; format: functional, organism-based; set-up: dose 10 mg/kg; method in brief: as §2
Mus musculus [20] = assay: Anxiolytic activity in Swiss Webster mouse assessed as increase in locomotor activity at 10 mg/kg, ip administered as single dose 15 mins prior to testing by open-field test; format: functional, organism-based; set-up: dose 10 mg/kg; method in brief: as §1
Mus musculus [21] = assay: Anxiolytic activity in Swiss Webster mouse assessed as increase in locomotor activity at 0.1 to 0.3 mg/kg, ip administered as single dose 15 mins prior to testing by open-field test; format: functional, organism-based; method in brief: as §1
Mus musculus [22] = assay: Anxiolytic activity in Swiss Webster mouse assessed as increase in number of compartment transitions at 0.1 to 0.3 mg/kg, ip administered as single dose 15 mins prior to testing by light-dark box test; format: functional, organism-based; method in brief: as §2
Mus musculus [23] = assay: Anxiolytic activity in Swiss Webster mouse assessed as increase in time spent in light compartment at 0.1 to 0.3 mg/kg, ip administered as single dose 15 mins prior to testing by light-dark box test; format: functional, organism-based; method in brief: as §2
Mus musculus [24] = assay: Anxiolytic activity in Swiss Webster mouse assessed as increase in time spent in the centre region at 0.1 to 0.3 mg/kg, ip administered as single dose 15 mins prior to testing by open-field test; format: functional, organism-based; method in brief: as §1
Mus musculus [25] = assay: Anxiolytic activity in Swiss Webster mouse assessed as increase in locomotor activity at 3 to 30 mg/kg, ip administered as single dose 15 mins prior to testing by open-field test; format: functional, organism-based; method in brief: as §1
Mus musculus [26] = assay: Anxiolytic activity in Swiss Webster mouse assessed as increase in number of compartment transitions at 3 to 30 mg/kg, ip administered as single dose 15 mins prior to testing by light-dark box test; format: functional, organism-based; method in brief: as §2
Mus musculus [27] = assay: Anxiolytic activity in Swiss Webster mouse assessed as increase in time spent in light compartment at 30 mg/kg, ip administered as single dose 15 mins prior to testing by light-dark box test; format: functional, organism-based; set-up: dose 30 mg/kg; method in brief: as §2
Mus musculus [28] = assay: Anxiolytic activity in Swiss Webster mouse assessed as increase in locomotor activity at 30 mg/kg, ip administered as single dose 15 mins prior to testing by open-field test; format: functional, organism-based; set-up: dose 30 mg/kg; method in brief: as §1
Mus musculus [29] = assay: Anxiolytic activity in Swiss Webster mouse assessed as increase in time spent in the centre region at 3 to 30 mg/kg, ip administered as single dose 15 mins prior to testing by open-field test; format: functional, organism-based; method in brief: as §1
Mus musculus [30] = assay: Anxiolytic activity in Swiss Webster mouse assessed as increase in time spent in light compartment at 3 to 30 mg/kg, ip administered as single dose 15 mins prior to testing by light-dark box test; format: functional, organism-based; method in brief: as §2
Mus musculus [31] = assay: Anxiolytic activity in Swiss Webster mouse assessed as increase in time spent in the centre region at 30 mg/kg, ip administered as single dose 15 mins prior to testing by open-field test; format: functional, organism-based; set-up: dose 30 mg/kg; method in brief: as §1
Mus musculus [32] = assay: Anxiolytic activity in Swiss Webster mouse assessed as increase in number of compartment transitions at 30 mg/kg, ip administered as single dose 15 mins prior to testing by light-dark box test; format: functional, organism-based; set-up: dose 30 mg/kg; method in brief: as §2

T1 sequence (P31424 whole entry): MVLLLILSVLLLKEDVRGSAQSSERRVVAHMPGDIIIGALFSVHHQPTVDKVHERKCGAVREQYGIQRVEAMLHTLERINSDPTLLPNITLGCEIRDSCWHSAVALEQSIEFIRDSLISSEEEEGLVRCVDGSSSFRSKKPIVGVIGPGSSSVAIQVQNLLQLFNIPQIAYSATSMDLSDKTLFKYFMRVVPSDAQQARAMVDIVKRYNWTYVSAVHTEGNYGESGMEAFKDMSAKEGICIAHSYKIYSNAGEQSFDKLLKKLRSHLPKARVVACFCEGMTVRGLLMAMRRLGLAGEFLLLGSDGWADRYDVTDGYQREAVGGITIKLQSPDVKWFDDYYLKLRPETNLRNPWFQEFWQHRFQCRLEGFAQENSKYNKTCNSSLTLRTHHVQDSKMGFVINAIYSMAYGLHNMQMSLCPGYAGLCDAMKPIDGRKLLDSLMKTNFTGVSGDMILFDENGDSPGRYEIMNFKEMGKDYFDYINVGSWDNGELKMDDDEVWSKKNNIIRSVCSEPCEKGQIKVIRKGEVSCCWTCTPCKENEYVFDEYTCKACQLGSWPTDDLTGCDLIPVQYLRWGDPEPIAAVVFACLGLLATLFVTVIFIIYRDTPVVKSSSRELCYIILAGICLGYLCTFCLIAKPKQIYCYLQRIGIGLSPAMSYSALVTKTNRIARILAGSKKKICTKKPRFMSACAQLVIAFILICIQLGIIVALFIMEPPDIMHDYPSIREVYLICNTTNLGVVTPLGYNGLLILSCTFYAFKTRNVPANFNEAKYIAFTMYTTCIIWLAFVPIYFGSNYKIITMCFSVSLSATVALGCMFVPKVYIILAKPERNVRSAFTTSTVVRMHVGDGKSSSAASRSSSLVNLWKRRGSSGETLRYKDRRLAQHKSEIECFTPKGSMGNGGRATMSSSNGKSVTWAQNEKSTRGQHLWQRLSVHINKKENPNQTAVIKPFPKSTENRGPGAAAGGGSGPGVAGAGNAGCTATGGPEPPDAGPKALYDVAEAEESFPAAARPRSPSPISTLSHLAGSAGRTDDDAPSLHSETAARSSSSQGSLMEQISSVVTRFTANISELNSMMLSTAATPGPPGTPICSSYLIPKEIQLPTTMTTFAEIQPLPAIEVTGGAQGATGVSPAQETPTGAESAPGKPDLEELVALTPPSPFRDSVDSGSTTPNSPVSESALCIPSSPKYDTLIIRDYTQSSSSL
Metabotropic glutamate receptor 5 (Rattus norvegicus), sequence (P31424 21-1203 limits assumed): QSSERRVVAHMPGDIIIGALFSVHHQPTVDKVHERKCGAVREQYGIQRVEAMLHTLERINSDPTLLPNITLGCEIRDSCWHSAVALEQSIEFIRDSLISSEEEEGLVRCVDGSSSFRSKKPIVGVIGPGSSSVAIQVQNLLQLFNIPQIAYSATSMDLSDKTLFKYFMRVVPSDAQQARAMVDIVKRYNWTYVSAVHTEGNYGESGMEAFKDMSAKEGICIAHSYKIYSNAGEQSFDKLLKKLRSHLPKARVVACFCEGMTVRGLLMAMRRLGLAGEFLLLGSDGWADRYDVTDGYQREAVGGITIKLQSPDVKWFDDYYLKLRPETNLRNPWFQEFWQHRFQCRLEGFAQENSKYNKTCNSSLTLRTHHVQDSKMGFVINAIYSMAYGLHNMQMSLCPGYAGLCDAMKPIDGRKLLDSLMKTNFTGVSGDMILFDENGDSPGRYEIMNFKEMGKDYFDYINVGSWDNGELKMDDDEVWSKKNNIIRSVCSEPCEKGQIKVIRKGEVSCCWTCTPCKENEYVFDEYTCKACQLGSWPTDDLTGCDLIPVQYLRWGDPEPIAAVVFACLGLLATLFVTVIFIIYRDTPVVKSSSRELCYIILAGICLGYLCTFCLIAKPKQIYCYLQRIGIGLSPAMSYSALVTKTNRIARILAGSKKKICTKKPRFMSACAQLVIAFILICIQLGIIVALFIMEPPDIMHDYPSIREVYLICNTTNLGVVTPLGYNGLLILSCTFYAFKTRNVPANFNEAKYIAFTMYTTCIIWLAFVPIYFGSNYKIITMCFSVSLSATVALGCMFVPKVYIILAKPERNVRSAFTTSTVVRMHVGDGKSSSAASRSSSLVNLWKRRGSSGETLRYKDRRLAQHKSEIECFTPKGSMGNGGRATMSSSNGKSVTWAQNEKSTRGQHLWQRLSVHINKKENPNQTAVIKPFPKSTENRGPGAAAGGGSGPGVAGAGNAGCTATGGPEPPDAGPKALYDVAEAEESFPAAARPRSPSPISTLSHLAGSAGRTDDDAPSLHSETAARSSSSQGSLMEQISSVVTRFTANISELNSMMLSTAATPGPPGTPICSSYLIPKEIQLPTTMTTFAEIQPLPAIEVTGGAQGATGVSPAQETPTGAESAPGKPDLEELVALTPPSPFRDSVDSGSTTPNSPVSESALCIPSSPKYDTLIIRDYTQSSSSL

SMILES: COc1cccc(C#Cc2cc(F)cc(C#N)c2)n1
Ki [1]: 40 nM | IC50 [2]: 400 nM

SMILES: Cc1cccc(C#Cc2cc(F)cc(C#N)c2)n1
Ki [1]: 0.67 nM | Activity (Mus musculus [3]): Active | Activity (Mus musculus [4]): Dose-dependent effect | Activity (Mus musculus [5]): Active | Activity (Mus musculus [6]): Dose-dependent effect | Ratio Ki [7]: 24 | Activity (Mus musculus [8]): Dose-dependent effect | Activity (Mus musculus [9]): Active | Activity (Mus musculus [10]): inactive | Activity (Mus musculus [11]): inactive | Activity (Mus musculus [12]): Active | inhibition [13]: Dose-dependent effect | Activity (Mus musculus [14]): inactive | IC50 [2]: 2.4 nM | Activity (Mus musculus [15]): Dose-dependent effect | Activity (Mus musculus [16]): Active

SMILES: N#Cc1cccc(C#Cc2cccc(F)n2)c1
Ki [1]: 150 nM | IC50 [2]: 210 nM

SMILES: CC(=O)c1cccc(C#Cc2cc(F)cc(C#N)c2)n1
Ki [1]: 64 nM | IC50 [2]: 240 nM

SMILES: COc1cc(C#N)cc(C#Cc2cccc(C)n2)c1
Ki [1]: 1.29 nM | IC50 [2]: 3.4 nM

SMILES: N#Cc1cncc(C#Cc2cccc(C#N)n2)c1
Ki [1]: 52 nM | IC50 [2]: 500 nM

SMILES: COc1cccc(C#Cc2cncc(C#N)c2)n1
Ki [1]: 55 nM | IC50 [2]: 200 nM

SMILES: CC(=O)c1cccc(C#Cc2cccc(C#N)c2)n1
Ki [1]: 114 nM | IC50 [2]: 300 nM

SMILES: N#Cc1cc(F)cc(C#Cc2cccc(C#N)n2)c1
Ki [1]: 2.7 nM | Activity (Mus musculus [4]): Dose-dependent effect | Activity (Mus musculus [6]): Dose-dependent effect | Activity (Mus musculus [21]): Active | Ratio Ki [7]: 6 | Activity (Mus musculus [8]): Dose-dependent effect | Activity (Mus musculus [22]): Active | Activity (Mus musculus [9]): inactive | Activity (Mus musculus [10]): inactive | Activity (Mus musculus [11]): inactive | Activity (Mus musculus [23]): Active | inhibition [13]: Dose-dependent effect | Activity (Mus musculus [14]): inactive | IC50 [2]: 9 nM | Activity (Mus musculus [24]): Active | Activity (Mus musculus [15]): Dose-dependent effect

SMILES: N#Cc1cccc(C#Cc2cccc(CO)n2)c1
Ki [1]: 37 nM | IC50 [2]: 30 nM

SMILES: N#Cc1cc(F)cc(C#Cc2cccc(CO)n2)c1
Ki [1]: 7.5 nM | IC50 [2]: 50 nM

SMILES: CCc1cccc(C#Cc2cccc(C#N)c2)n1
Ki [1]: 3.4 nM | IC50 [2]: 80 nM

SMILES: N#Cc1cncc(C#Cc2cccc(CO)n2)c1
Ki [1]: > 10000 nM

SMILES: CCCCc1cccc(C#Cc2cccc(C#N)c2)n1
Ki [1]: 45 nM | IC50 [2]: 700 nM

More lines, main results first:

Ki [1]: 41 nM | IC50 [2]: 80 nM
SMILES: N#Cc1cc(F)cc(C#Cc2cccc(F)n2)c1

Ki [1]: 8.2 nM | IC50 [2]: 20 nM
SMILES: N#Cc1cccc(C#Cc2cccc(C#N)n2)c1

inhibition [13]: Dose-dependent effect
SMILES: Cc1nc(C#Cc2cccnc2)cs1
Activity (Mus musculus [4]): Dose-dependent effect | Activity (Mus musculus [6]): Dose-dependent effect | Activity (Mus musculus [17]): Active | Activity (Mus musculus [8]): Dose-dependent effect | Activity (Mus musculus [18]): Active | Activity (Mus musculus [19]): Active | Activity (Mus musculus [20]): Active | Activity (Mus musculus [15]): Dose-dependent effect

Ki [1]: 1.04 nM | IC50 [2]: 13 nM
SMILES: Cc1cccc(C#Cc2cccc(C#N)c2)n1

inhibition [13]: Dose-dependent effect
SMILES: Cc1cccc(C#Cc2ccccc2)n1
Activity (Mus musculus [4]): Dose-dependent effect | Activity (Mus musculus [25]): Active | Activity (Mus musculus [26]): Active | Activity (Mus musculus [6]): Dose-dependent effect | Activity (Mus musculus [27]): inactive | Activity (Mus musculus [8]): Dose-dependent effect | Activity (Mus musculus [28]): Active | Activity (Mus musculus [29]): Active | Activity (Mus musculus [30]): Active | Activity (Mus musculus [31]): inactive | Activity (Mus musculus [15]): Dose-dependent effect | Activity (Mus musculus [32]): inactive

Ki [1]: > 10000 nM
SMILES: N#Cc1cccc(C#Cc2cc(F)cc(C(N)=O)c2)n1

Ki [1]: > 10000 nM
SMILES: N#Cc1cccc(C#Cc2cccc(C(N)=O)c2)n1

Ki [1]: 200 nM | IC50 [2]: 300 nM
SMILES: COc1cccc(C#Cc2cccc(C#N)c2)n1
